Data reported in ChEMBL document CHEMBL3779792, “Anti-proliferative evaluation of monoterpene derivatives against leukemia” (Eur J Med Chem, 2016).
Calls of active or inactive are those of the source. No cut-off for these calls is given here.

test system: NALM-6; assay: Induction of apoptosis in human NALM6 cells assessed as cleaved PARP level at 4.5 uM measured after 12 hrs by immunoblot analysis; type: functional, cell-based; conditions: not given
Procedure, shortened: (§1)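 Immunoblots for activated caspase-3, activated caspase-7, and cleaved and uncleaved PARP. Cells were treated for 3, 6, 12 and 24 hr at 8.0 µM (SEM) or 4.5 µM (Nalm06). Negative controls were DMSO vehicle and an analog at 20 µM.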

Compound	Activity
C=C[C@@](C)(/C=C/c1ccc(O)c(/C=C/C(=O)c2ccccc2)c1)CCC=C(C)C	Active

test system: Raji; assay: Cytotoxicity against human Raji cells after 72 hrs by Cell-Titer Glo assay; type: functional, cell-based; conditions: not given

Compound	EC50 [µM]
C=C[C@@](C)(/C=C/c1ccc(O)c(/C=C/C(=O)c2ccccc2)c1)CCC=C(C)C	> 26
C=C[C@@](C)(/C=C/c1ccc(O)cc1)CC/C=C/C(=O)c1ccccc1	> 26
C=C[C@@](C)(/C=C/c1ccc(OCc2ccccc2)cc1)CCC=C(C)C	> 26

test system: HEK293; assay: Cytotoxicity against HEK293 cells after 72 hrs by Cell-Titer Glo assay; type: cell-based; conditions: Homo sapiens, HEK293, 72 h

Compound	EC50 [µM]
C=C[C@@](C)(/C=C/c1ccc(O)c(/C=C/C(=O)c2ccccc2)c1)CCC=C(C)C	> 7.41
C=C[C@@](C)(/C=C/c1ccc(O)cc1)CC/C=C/C(=O)c1ccccc1	> 36.6
C=C[C@@](C)(/C=C/c1ccc(OCc2ccccc2)cc1)CCC=C(C)C	> 36.6

test system: BJ; assay: Cytotoxicity against human BJ cells after 72 hrs by Cell-Titer Glo assay; type: cell-based; conditions: not given

Compound	EC50 [µM]
C=C[C@@](C)(/C=C/c1ccc(O)c(/C=C/C(=O)c2ccccc2)c1)CCC=C(C)C	> 20
C=C[C@@](C)(/C=C/c1ccc(O)cc1)CC/C=C/C(=O)c1ccccc1	> 36.6
C=C[C@@](C)(/C=C/c1ccc(OCc2ccccc2)cc1)CCC=C(C)C	> 36.6

target: T1, c-Jun N-terminal kinase, JNK (Homo sapiens) (UniProt P45983+P53779+P45984); assay: Induction of JNK phosphorylation in human NALM6 cells at 4.5 uM after 3 to 12 hrs by immunoblot analysis; type: cell-based; conditions: NALM-6
Procedure, shortened: (§2)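 Immunoblot of phospho-JNK and total JNK after 3, 6, 12 and 24 hr treatment at 8.0 µM (SEM) or 4.5 µM (Nalm06), with DMSO and an analog at 20 µM as negative controls. Quantified as the phospho/total JNK ratio normalized to DMSO (set to 1.0).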

Activity	Compound
inactive	C=C[C@@](C)(/C=C/c1ccc(O)c(/C=C/C(=O)c2ccccc2)c1)CCC=C(C)C

test system: NALM-6; assay: Induction of apoptosis in human NALM6 cells assessed as cleaved PARP level at 4.5 uM measured from 3 to 6 hrs by immunoblot analysis; type: functional, cell-based; conditions: not given; procedure, shortened: as §1

Compound	Activity
C=C[C@@](C)(/C=C/c1ccc(O)c(/C=C/C(=O)c2ccccc2)c1)CCC=C(C)C	inactive

test system: NALM-6; assay: Induction of apoptosis in human NALM6 cells assessed as late apoptotic cells at 8.5 uM measured after 24 hrs by annexin V-propidium iodide staining based flow cytometric analysis (reference value: 4.3%); type: functional; conditions: not given
Procedure, shortened: (§3)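 SEM and Nalm06 cells were treated for 24 hr, then stained with fluorochrome-labeled Annexin V and propidium iodide for flow cytometry. Quadrants were scored as viable, early apoptotic, late apoptotic (Q2) and necrotic. DMSO was the negative control and 1 µM staurosporine the positive control. Representative of 3 independent experiments.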

Compound	Activity [%]
C=C[C@@](C)(/C=C/c1ccc(O)c(/C=C/C(=O)c2ccccc2)c1)CCC=C(C)C	81.2

test system: SEM cells; assay: Induction of apoptosis in human SEM cells assessed as early apoptotic cells at 8 uM measured after 24 hrs by annexin V-propidium iodide staining based flow cytometric analysis (reference value: 85.3%); type: functional; conditions: not given; procedure, shortened: as §3

Compound	Activity [%]
C=C[C@@](C)(/C=C/c1ccc(O)c(/C=C/C(=O)c2ccccc2)c1)CCC=C(C)C	0.9

test system: SEM cells; assay: Effect on cell cycle in human SEM cells assessed as accumulation at S phase at 8.5 uM after 24 hrs by propidium iodide staining based flow cytometry analysis (reference value: 46.62%); type: functional; conditions: not given

Compound	Activity [%]
C=C[C@@](C)(/C=C/c1ccc(O)c(/C=C/C(=O)c2ccccc2)c1)CCC=C(C)C	55.75

test system: SEM cells; assay: Effect on cell cycle in human SEM cells assessed as accumulation at G0/G1 phase at 8.5 uM after 24 hrs by propidium iodide staining based flow cytometry analysis (reference value: 45.75%); type: functional; conditions: not given

Compound	Activity [%]
C=C[C@@](C)(/C=C/c1ccc(O)c(/C=C/C(=O)c2ccccc2)c1)CCC=C(C)C	36.25

test system: SEM cells; assay: Induction of apoptosis in human SEM cells assessed as activated caspase7 levels at 8 uM after 6 and 12 hrs by immunoblot analysis; type: functional, cell-based; conditions: not given; procedure, shortened: as §1

Compound	Activity
C=C[C@@](C)(/C=C/c1ccc(O)c(/C=C/C(=O)c2ccccc2)c1)CCC=C(C)C	Active

test system: SEM cells; assay: Induction of apoptosis in human SEM cells assessed as cleaved PARP levels at 8 uM after 3, 6 and 12 hrs by immunoblot analysis; type: functional, cell-based; conditions: not given; procedure, shortened: as §1

Compound	Activity
C=C[C@@](C)(/C=C/c1ccc(O)c(/C=C/C(=O)c2ccccc2)c1)CCC=C(C)C	Active

test system: not listed separately; assay: Cytotoxicity against human NALM6 cells after 72 hrs by Cell-Titer Glo assay; type: functional, cell-based; conditions: NALM-6, 72 h

Compound	EC50 [µM]
C=C[C@@](C)(/C=C/c1ccc(O)c(/C=C/C(=O)c2ccccc2)c1)CCC=C(C)C	4.47
C=C[C@@](C)(/C=C/c1ccc(O)cc1)CC/C=C/C(=O)c1ccccc1	> 43.5
C=C[C@@](C)(/C=C/c1ccc(OCc2ccccc2)cc1)CCC=C(C)C	> 43.5

target: T1, c-Jun N-terminal kinase, JNK (Homo sapiens); assay: Induction of JNK phosphorylation in human SEM cells at 8 uM after 3 to 12 hrs by immunoblot analysis; type: cell-based; conditions: not given; procedure, shortened: as §2

Activity	Compound
Active	C=C[C@@](C)(/C=C/c1ccc(O)c(/C=C/C(=O)c2ccccc2)c1)CCC=C(C)C

test system: SEM cells; assay: Induction of apoptosis in human SEM cells assessed as uncleaved PARP levels at 8 uM after 3 to 12 hrs by immunoblot analysis; type: functional, cell-based; conditions: not given; procedure, shortened: as §1

Compound	Activity
C=C[C@@](C)(/C=C/c1ccc(O)c(/C=C/C(=O)c2ccccc2)c1)CCC=C(C)C	inactive

test system: SEM cells; assay: Induction of apoptosis in human SEM cells assessed as necrotic cells at 8 uM measured after 24 hrs by annexin V-propidium iodide staining based flow cytometric analysis (reference value: 0.0%); type: functional; conditions: not given; procedure, shortened: as §3

Compound	Activity [%]
C=C[C@@](C)(/C=C/c1ccc(O)c(/C=C/C(=O)c2ccccc2)c1)CCC=C(C)C	0

test system: NALM-6; assay: Induction of apoptosis in human NALM6 cells assessed as activated caspase7 level at 4.5 uM after 6 and 12 hrs by immunoblot analysis; type: functional, cell-based; conditions: not given; procedure, shortened: as §1

Compound	Activity
C=C[C@@](C)(/C=C/c1ccc(O)c(/C=C/C(=O)c2ccccc2)c1)CCC=C(C)C	Active

test system: Jurkat; assay: Cytotoxicity against human Jurkat cells after 72 hrs by Cell-Titer Glo assay; type: functional, cell-based; conditions: not given

Compound	EC50 [µM]
C=C[C@@](C)(/C=C/c1ccc(O)c(/C=C/C(=O)c2ccccc2)c1)CCC=C(C)C	> 49
C=C[C@@](C)(/C=C/c1ccc(O)cc1)CC/C=C/C(=O)c1ccccc1	> 49
C=C[C@@](C)(/C=C/c1ccc(OCc2ccccc2)cc1)CCC=C(C)C	> 49

test system: not listed separately; assay: Cytotoxicity against human SEM cells after 72 hrs by Cell-Titer Glo assay; type: functional, cell-based; conditions: not given

Compound	EC50 [µM]
C=C[C@@](C)(/C=C/c1ccc(O)c(/C=C/C(=O)c2ccccc2)c1)CCC=C(C)C	8
C=C[C@@](C)(/C=C/c1ccc(O)cc1)CC/C=C/C(=O)c1ccccc1	> 36.6
C=C[C@@](C)(/C=C/c1ccc(OCc2ccccc2)cc1)CCC=C(C)C	> 36.6

test system: NALM-6; assay: Induction of apoptosis in human NALM6 cells assessed as necrotic cells at 8.5 uM measured after 24 hrs by annexin V-propidium iodide staining based flow cytometric analysis (reference value: 0.0%); type: functional; conditions: not given; procedure, shortened: as §3

Compound	Activity [%]
C=C[C@@](C)(/C=C/c1ccc(O)c(/C=C/C(=O)c2ccccc2)c1)CCC=C(C)C	0.1

test system: SEM cells; assay: Induction of apoptosis in human SEM cells assessed as activated caspase3 levels at 8 uM after 6 hrs by immunoblot analysis; type: functional, cell-based; conditions: not given; procedure, shortened: as §1

Compound	Activity
C=C[C@@](C)(/C=C/c1ccc(O)c(/C=C/C(=O)c2ccccc2)c1)CCC=C(C)C	Active

test system: SEM cells; assay: Induction of apoptosis in human SEM cells assessed as viable cells at 8 uM measured after 24 hrs by annexin V-propidium iodide staining based flow cytometric analysis (reference value: 1.5%); type: functional; conditions: read-out: Activity; procedure, shortened: as §3

Compound	viability at 8 µM [%]
C=C[C@@](C)(/C=C/c1ccc(O)c(/C=C/C(=O)c2ccccc2)c1)CCC=C(C)C	6.9

test system: SEM cells; assay: Induction of apoptosis in human SEM cells assessed as late apoptotic cells at 8 uM measured after 24 hrs by annexin V-propidium iodide staining based flow cytometric analysis (reference value: 7.2%); type: functional; conditions: not given; procedure, shortened: as §3

Compound	Activity [%]
C=C[C@@](C)(/C=C/c1ccc(O)c(/C=C/C(=O)c2ccccc2)c1)CCC=C(C)C	81.1

test system: SEM cells; assay: Induction of apoptosis in human SEM cells assessed as activated caspase7 levels at 8.0 uM after 6 and 12 hrs by immunoblot analysis; conditions: not given

Compound	Activity
C=C[C@@](C)(/C=C/c1ccc(O)c(/C=C/C(=O)c2ccccc2)c1)CCC=C(C)C	Active

test system: NALM-6; assay: Induction of apoptosis in human NALM6 cells assessed as early apoptotic cells at 8.5 uM measured after 24 hrs by annexin V-propidium iodide staining based flow cytometric analysis (reference value: 91.5%); type: functional; conditions: not given; procedure, shortened: as §3

Compound	Activity [%]
C=C[C@@](C)(/C=C/c1ccc(O)c(/C=C/C(=O)c2ccccc2)c1)CCC=C(C)C	2.5

test system: HepG2; assay: Cytotoxicity against human HepG2 cells after 72 hrs by Cell-Titer Glo assay; type: functional, cell-based; conditions: HepG2, 72 h

Compound	EC50 [µM]
C=C[C@@](C)(/C=C/c1ccc(O)c(/C=C/C(=O)c2ccccc2)c1)CCC=C(C)C	> 52.1
C=C[C@@](C)(/C=C/c1ccc(O)cc1)CC/C=C/C(=O)c1ccccc1	> 52.1
C=C[C@@](C)(/C=C/c1ccc(OCc2ccccc2)cc1)CCC=C(C)C	> 52.1

test system: NALM-6; assay: Induction of apoptosis in human NALM6 cells assessed as activated caspase3 level at 4.5 uM after 12 hrs by immunoblot analysis; type: functional, cell-based; conditions: not given; procedure, shortened: as §1

Compound	Activity
C=C[C@@](C)(/C=C/c1ccc(O)c(/C=C/C(=O)c2ccccc2)c1)CCC=C(C)C	Active

test system: SEM cells; assay: Effect on cell cycle arrest in human SEM cells assessed as accumulation at G2/M phase at 8.0 uM after 24 hrs by propidium iodide staining based flow cytometry analysis (reference value: 7.63%); conditions: not given

Compound	Activity [%]
C=C[C@@](C)(/C=C/c1ccc(O)c(/C=C/C(=O)c2ccccc2)c1)CCC=C(C)C	8
